From publication PMC2859510 (The Journal of Biological Chemistry, 2010)
“Also recorded” adds a separate entry of the source. Where no end group is shown, it is not given here.

Legend:
[1] = biological target: GST-NEMO-(2–200) (UniProt Q9Y6K9); experiment: AlphaScreen or HTRF
[2] = test system: IRAK-1, TAK-1, IκBα, p65; experiment: NF-κB signaling intermediates in IL-1β-stimulated RASF; format: cell-based, patients with rheumatoid arthritis; conditions: then 1 ng/ml IL-1β 10 min; for IRAK-1 fate (disappearance of band) / TAK-1 phosphorylation: 30 min
Method in brief: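 Fibroblasts were given peptide for 30 min, then 1 ng/ml IL-1β for 10 min at 37 °C. Lysis used Tris pH 7.6 / NaCl / 0.5% NP-40 buffer with protease and phosphatase inhibitors, with protein measured by Bradford. Blots were run by SDS-PAGE and PVDF transfer, with primary Abs 2 h at 25 °C (anti-IRAK-1, anti-phospho-TAK-1, anti-p65) and secondary Ab 1 h. Tubulin served as loading control.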

[3] = test system: NEMO-IKK-2 complex; experiment: Immunoprecipitation of the IKK complex with anti-NEMO from RASF; format: cell-based, patients with rheumatoid arthritis; conditions: 150 μM WT or mutant peptide, 30 min, then 1 ng/ml IL-1β 10 min; IKK-2 11-mer
Method in brief: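 Fibroblasts were given 150 μM WT or mutant peptide for 30 min, then 1 ng/ml IL-1β for 10 min at 37 °C. Cells were lysed in 20 mM Tris pH 7.6, 150 mM NaCl, 0.5% NP-40, PMSF, protease and phosphatase inhibitors. From 50 μg lysate, the complex was pulled down with anti-NEMO mAb for 1 h, then Protein A beads for 1 h. Precipitates and inputs were blotted under reducing SDS-PAGE and read by infrared imaging. Runs were repeated 2–4 times.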

[4] = test system: unstimulated RASF; experiment: Basal IL-6 production in RASF; format: cell-based, patients with rheumatoid arthritis; conditions: pretreated 2 h, vehicle 18 h, IKK-2 11-mer
Method in brief: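 Commercial RASF were seeded at 1.5 × 10^4 cells/well in high-glucose DMEM with 15% defined bovine serum and 50 μg/ml gentamicin, attached overnight, then switched to DMEM with 1% serum. Cells were pretreated 2 h with increasing test compound concentrations, then given vehicle for 18 h. Secreted IL-6 was measured by MSD; cytotoxicity by Alamar Blue. Expressed as % of untreated cells; mean ± S.D., ≥3 determinations.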

[5] = test system: bovine nasal cartilage explant cultures; format: cell-based; conditions: data not shown
[6] = test system: LPS-stimulated PBMC; experiment: LPS-induced TNF-α and IL-6 production in PBMC; format: cell-based, human; conditions: pretreated 2 h, 10 ng/ml LPS 18 h, IKK-2 11-mer, Fig. 1A/data not shown
Method in brief: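 PBMC were Ficoll-isolated from heparinized healthy-donor blood and kept in DMEM with 5% endotoxin-free FBS and pen/strep. They were plated at 2.5 × 10^5 cells/well and given rising peptide doses for 2 h. Then 10 ng/ml LPS or vehicle was added for 18 h, at 1% DMSO final. TNF-α and IL-6 were read by MSD, IC50 fitted, and viability checked by Alamar Blue. Data are % of LPS-stimulated cells, mean ± S.D.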

[7] = test system: NEMO-IKK-2 interactions; experiment: In situ proximity ligation assay, NEMO-IKK-2 interactions in RASF; format: cell-based, patients with rheumatoid arthritis; conditions: data not shown
Method in brief: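 RASF on culture slides (2.5 × 10^4 cells/well, DMEM 10% FBS, overnight 37 °C) were moved to serum-free DMEM with 1% DMSO or test compound for 30 min. Cells were fixed (4% paraformaldehyde), permeabilized (0.1% Triton X-100), and blocked. They were then incubated overnight at 4 °C with anti-NEMO plus anti-IKK-2 Abs, then with oligonucleotide-linked probes (1 h, 37 °C), followed by ligation and amplification. Counterstained with Hoechst and imaged at ×20; signals/cell averaged per image.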

[8] = test system: IKK-2 (Ser^181); IκBα; format: cell-based, patients with rheumatoid arthritis; conditions: RASF, peptide 1 h before 1 ng/ml IL-1β 10 min; IKK-2 11-mer
Method in brief: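 Rheumatoid arthritis synovial fibroblasts were exposed to peptide for 1 h, then to 1 ng/ml IL-1β for 10 min. The same lysates also served the kinase assay. Proteins were separated by SDS-PAGE and transferred to PVDF. Membranes were probed 2 h at 25 °C with anti-phospho-IKK-1(Ser180)/IKK-2(Ser181) or anti-IκBα, then with secondary Ab for 1 h. Bands were read by infrared imaging.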

[9] = test system: NF-κB reporter gene; conditions: proinflammatory stimuli (TNF-α); cited from earlier work
[10] = biological target: GST-NEMO-(2–200) and IKK-2-FLAG (Homo sapiens, UniProt Q9Y6K9); experiment: Alphascreen binding assay, recombinant NEMO and IKK-2; conditions: pH 7.4, read-out: inhibition of NEMO-IKK-2 interaction at 100 μM, Alphascreen
Method in brief: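 GST-NEMO-(2–200) (2 nM) and C-terminal FLAG-tagged full-length IKK-2 (2 nM) were incubated 30 min at room temperature in buffer containing 50 mM HEPES pH 7.4, 0.01% BSA, 0.0005% Tween 20 and 1 mM DTT. Unlabeled competitor peptides were titrated in for 30 min. Glutathione donor and anti-FLAG acceptor beads were added, overnight at room temperature, then Alphascreen read. Mean ± S.E. of four independent experiments.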

[11] = test system: NF-κB reporter gene; conditions: cited from earlier work
[12] = test system: unstimulated PBMC; experiment: Basal TNF-α and IL-6 production in PBMC; format: cell-based, human; conditions: pretreated 2 h, vehicle 18 h, IKK-2 11-mer
Method in brief: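 Human PBMC from heparinized healthy-donor blood were isolated by Ficoll, plated at 2.5 × 10^5 cells/well in DMEM with 5% endotoxin-free FBS and penicillin/streptomycin. Cells were pretreated 2 h with increasing test compound concentrations, then given vehicle for 18 h (1% DMSO final). TNF-α and IL-6 were measured by MSD; cytotoxicity by Alamar Blue. Expressed as % of untreated cells; mean ± S.D., ≥3 determinations.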

[13] = test system: IL-1β-stimulated RASF; experiment: IL-1β-induced IL-6 production in RASF; format: cell-based, patients with rheumatoid arthritis; conditions: pretreated 2 h, 1 ng/ml IL-1β 18 h, 1% serum, IKK-2 11-mer
Method in brief: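 Fibroblasts were grown in high-glucose DMEM with 15% defined bovine serum and 50 μg/ml gentamicin. They were seeded at 1.5 × 10^4 cells/well, attached overnight, then moved to DMEM with 1% serum. Cells got rising peptide doses for 2 h, then 1 ng/ml IL-1β for 18 h. Secreted IL-6 was read by MSD, IC50 fitted, and viability checked by Alamar Blue. Data are % of stimulated cells, mean ± S.D. of ≥3 determinations.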

[14] = biological target: NEMO-(2-200) (UniProt Q9Y6K9); experiment: fluorescence polarisation
[15] = biological target: GST-NEMO-(2–200) and biotinylated IKK-1/2 chimeric 44-mer peptide (Homo sapiens, UniProt Q9Y6K9); experiment: Time-resolved FRET binding assay
[16] = test system: IKK complex; experiment: Native PAGE / Western blot: release of IKK-2 from an IKK complex in RASF; format: cell-based, patients with rheumatoid arthritis; conditions: 30 min peptide, then IL-1β 10 min, IKK-2 11-mer

Sequence of GST-NEMO-(2–200) (Q9Y6K9 2-200): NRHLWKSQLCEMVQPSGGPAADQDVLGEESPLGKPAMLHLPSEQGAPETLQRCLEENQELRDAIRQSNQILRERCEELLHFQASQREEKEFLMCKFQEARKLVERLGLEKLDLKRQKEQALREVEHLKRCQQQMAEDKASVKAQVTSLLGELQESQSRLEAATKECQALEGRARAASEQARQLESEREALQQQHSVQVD
Sequence of GST-NEMO-(2–200) and biotinylated IKK-1/2 chimeric 44-mer peptide (Q9Y6K9 2-200, change not shown): as the sequence (Q9Y6K9 2-200) above
Sequence of NEMO-(2-200) (Q9Y6K9 2-200): as above
Sequence of GST-NEMO-(2–200) and IKK-2-FLAG (Q9Y6K9 2-200): as above

| IC50 [1] [nM] | Substance | IRAK-1 fate (disappearance of band) [2] | TAK-1 phosphorylation [2] | IκBα degradation (30 min pretreatment) [2] | basal IL-6 production, RASF [4] | cytokine-induced release of glycosaminoglycans [5] | IKK-2 phosphorylation at Ser^181 [8] | IκBα degradation [8] | basal cytokine production (TNF-α and IL-6), PBMC [12] | also measured |
| --- | --- | --- | --- | --- | --- | --- | --- | --- | --- | --- |
| > 100000 | Antennapedia homeodomain-conjugated IKK-2 11-mer NBD peptide (WT) | – | – | – | – | – | – | – | – | percent inhibition at 100 μM [1]: 40% |
| – | DRQIKIWFQNRRMKWKKTALDWSWLQTE [WT NBD peptides] | no effect | no effect | inhibited IκBα degradation in a concentration-dependent manner | neither WT nor mutant NBD peptides had an inhibitory effect; also recorded: slight increase in basal cytokine production | inhibited | inhibited | inhibited | neither WT nor mutant NBD peptides had an inhibitory effect; also recorded: slight increase in basal cytokine production | relative concentration of IKK-2 in the immunoprecipitated complex [3]: no significant effect; LPS-induced production of IL-6 [6]: completely blocked; NEMO-IKK-2 interactions (PLA), unstimulated [7]: inhibited NEMO-IKK-2 interactions in unstimulated cells; NF-κB reporter gene activity, stimulated [9]: inhibited NF-κB reporter gene activity; inhibition at 100 µM [10]: 40%; NF-κB reporter gene activity, basal [11]: did not inhibit basal reporter gene activity; IL-1β-induced IL-6 production [13]: completely blocked |
| > 1000 | IKK-2 45-mer mutant (W739A and W741A) (peptide) | – | – | – | – | – | – | – | – | IC50 [14]: > 1000 nM |
| – | PAKKSEELVAEAHNLCTLLENAIQDTVREQDQSFTALDWSWLQTE [IKK-2 45-mer] | – | – | – | – | – | – | – | – | IC50 [15]: 1 to 7 nM |
| – | TALDASALQTE [mutant NBD peptides] | failed | failed | failed to protect IκBα from degradation | neither WT nor mutant NBD peptides had an inhibitory effect | WT but not mutant NBD peptides inhibited | WT but not mutant NBD peptides inhibited | WT but not mutant NBD peptides inhibited | neither WT nor mutant NBD peptides had an inhibitory effect | release of IKK-2 from IKK complex, IL-1β-treated [16]: WT but not mutant NBD peptides led to the appearance of an IKK-2 band distinct from the complex; also recorded: WT but not mutant NBD peptides resulted in the release of IKK-2 |
